Experiment [1] has as its target Sucrase-isomaltase, intestinal (Rattus norvegicus) (UniProt P23739). The experiment is described as follows: Inhibition of rat intestinal isomaltase assessed as glucose release at 1000 uM by Glucose B-test. The procedure, abridged: (§1)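 Enzyme source was brush border membranes prepared from rat small intestine. Maltase, sucrase and isomaltase activities were read with the matching disaccharide substrate at each enzyme's optimum pH, and liberated D-glucose was quantified colorimetrically by Glucose B-test.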

For experiment [2] the target is unchanged. The experiment is described as follows: Inhibition of rat intestinal sucrase assessed as glucose release at 1000 uM by Glucose B-test. The procedure, abridged: as §1
Experiment [3] can be described thus: Inhibition of Aspergillus niger amyloglucosidase assessed as glucose release by Glucose B-test. Summed up:
(§2)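 Disaccharide substrate suited to each enzyme, at that enzyme's optimum pH. Released D-glucose was measured colorimetrically with the Glucose B-test.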

Experiment [4] deals with Lysosomal alpha-glucosidase (Rattus norvegicus) (UniProt Q6P7A9). Description: Inhibition of rat intestinal maltase assessed as glucose release at 1000 uM by Glucose B-test. The procedure, abridged:
as §1

A short description of experiment [5]: Inhibition of yeast alpha-glucosidase assessed as p-nitrophenol release by spectrophotometrically. Set-up: species or system Saccharomyces cerevisiae. The procedure, abridged:
(§3)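 Assayed with the appropriate p-nitrophenyl glycoside substrate at each enzyme's optimum pH.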

Experiment [6] has as its target T1, Beta-galactosidase (Bos taurus, UniProt Q58D55).
T1 sequence (Q58D55 whole entry): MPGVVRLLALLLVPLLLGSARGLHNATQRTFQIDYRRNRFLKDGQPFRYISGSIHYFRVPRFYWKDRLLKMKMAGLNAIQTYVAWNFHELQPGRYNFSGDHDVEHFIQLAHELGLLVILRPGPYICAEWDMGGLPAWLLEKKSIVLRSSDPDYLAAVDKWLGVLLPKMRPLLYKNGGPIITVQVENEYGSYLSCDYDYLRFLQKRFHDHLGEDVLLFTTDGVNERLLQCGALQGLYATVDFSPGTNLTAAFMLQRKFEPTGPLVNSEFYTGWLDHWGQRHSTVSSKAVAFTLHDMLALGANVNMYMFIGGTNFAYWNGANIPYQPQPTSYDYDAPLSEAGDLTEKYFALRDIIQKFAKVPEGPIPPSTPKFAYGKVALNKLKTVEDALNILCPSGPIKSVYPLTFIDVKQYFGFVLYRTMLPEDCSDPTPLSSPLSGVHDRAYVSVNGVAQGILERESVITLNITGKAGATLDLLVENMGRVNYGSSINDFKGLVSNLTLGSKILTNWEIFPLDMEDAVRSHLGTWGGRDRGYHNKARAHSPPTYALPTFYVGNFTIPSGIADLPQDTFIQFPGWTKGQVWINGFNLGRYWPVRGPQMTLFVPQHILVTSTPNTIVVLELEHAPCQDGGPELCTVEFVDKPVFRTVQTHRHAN
Description: Inhibition of bovine liver beta-galactosidase assessed as p-nitrophenol release by spectrophotometrically. The procedure, abridged: as §3

Experiment [7] addresses T2, Beta-mannosidase (Rattus norvegicus) (UniProt Q4FZV0).
T2 sequence (whole entry): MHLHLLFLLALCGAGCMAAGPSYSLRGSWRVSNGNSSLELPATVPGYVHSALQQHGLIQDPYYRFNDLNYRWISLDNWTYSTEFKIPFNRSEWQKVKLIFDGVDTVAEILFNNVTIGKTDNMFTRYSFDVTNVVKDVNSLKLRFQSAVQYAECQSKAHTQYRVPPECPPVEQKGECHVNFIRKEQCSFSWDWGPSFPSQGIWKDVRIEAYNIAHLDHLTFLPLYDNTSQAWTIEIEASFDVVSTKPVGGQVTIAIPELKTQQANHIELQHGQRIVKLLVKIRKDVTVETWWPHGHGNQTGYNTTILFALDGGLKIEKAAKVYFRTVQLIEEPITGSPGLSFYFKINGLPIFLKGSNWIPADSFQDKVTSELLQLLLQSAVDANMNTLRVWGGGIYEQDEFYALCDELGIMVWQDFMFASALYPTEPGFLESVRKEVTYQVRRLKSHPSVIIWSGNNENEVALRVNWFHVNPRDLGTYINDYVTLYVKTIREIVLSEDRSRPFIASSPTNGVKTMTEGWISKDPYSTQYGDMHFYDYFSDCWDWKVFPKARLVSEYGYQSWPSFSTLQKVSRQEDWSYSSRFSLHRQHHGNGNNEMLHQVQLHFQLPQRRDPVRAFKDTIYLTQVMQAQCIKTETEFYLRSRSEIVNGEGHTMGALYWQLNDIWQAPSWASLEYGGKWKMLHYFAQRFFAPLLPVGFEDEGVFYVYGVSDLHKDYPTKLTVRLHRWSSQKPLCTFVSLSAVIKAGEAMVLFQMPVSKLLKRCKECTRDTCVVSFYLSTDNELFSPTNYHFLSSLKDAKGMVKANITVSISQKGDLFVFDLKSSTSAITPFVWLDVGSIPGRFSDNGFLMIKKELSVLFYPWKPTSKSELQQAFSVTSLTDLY
The experiment is described as follows: Inhibition of rat epididymis beta-mannosidase assessed as p-nitrophenol release at 1000 uM by spectrophotometrically.

The species entered for experiment [8] is Rattus norvegicus. Description: Inhibition of rat epididymis alpha-mannosidase assessed as p-nitrophenol release at 1000 uM by spectrophotometrically.
The target of experiment [9] is Alpha-galactosidase (Coffea arabica) (UniProt Q42656). Description: Inhibition of coffee bean alpha-galactosidase assessed as p-nitrophenol release at 1000 uM by spectrophotometrically. Summed up: as §3
For experiment [10], the system named is Oryza sativa. Description: Inhibition of rice alpha-glucosidase assessed as glucose release at 1000 uM by Glucose B-test. Summed up: as §2
Experiment [11] has as its target T3, Tissue alpha-L-fucosidase (Bos taurus, UniProt Q2KIM0).
T3 sequence (Q2KIM0 whole entry): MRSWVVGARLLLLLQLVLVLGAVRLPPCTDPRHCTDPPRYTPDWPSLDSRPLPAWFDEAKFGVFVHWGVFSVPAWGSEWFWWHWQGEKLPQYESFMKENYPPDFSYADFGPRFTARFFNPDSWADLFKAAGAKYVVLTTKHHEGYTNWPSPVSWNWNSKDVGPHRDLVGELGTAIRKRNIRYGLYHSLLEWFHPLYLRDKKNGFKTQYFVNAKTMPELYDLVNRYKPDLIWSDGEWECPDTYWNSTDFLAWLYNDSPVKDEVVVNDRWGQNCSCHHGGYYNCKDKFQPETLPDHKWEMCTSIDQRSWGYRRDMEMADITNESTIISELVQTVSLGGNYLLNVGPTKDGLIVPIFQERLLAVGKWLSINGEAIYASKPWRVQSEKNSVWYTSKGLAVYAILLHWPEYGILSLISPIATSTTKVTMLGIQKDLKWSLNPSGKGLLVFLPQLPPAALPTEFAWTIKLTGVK
The experiment is described as follows: Inhibition of bovine epididymis alpha-L-fucosidase assessed as p-nitrophenol release by spectrophotometrically. Summed up:
as §3

Experiment [12] deals with T4, Tissue alpha-L-fucosidase (Bos taurus) (UniProt Q2KIM0).
T4 sequence (whole entry): T3 sequence (Q2KIM0 whole entry)
Description: Inhibition of bovine epididymis alpha-L-fucosidase assessed as p-nitrophenol release at 1000 uM by spectrophotometrically. Summed up: as §3

A short description of experiment [13]: Inhibition of rice alpha-glucosidase assessed as glucose release by Glucose B-test. Set-up: species or system Oryza sativa. Summed up: as §2
For experiment [14], the target named is T5, Beta-mannosidase (Rattus norvegicus, UniProt Q4FZV0).
T5 sequence (Q4FZV0 whole entry): T2 sequence (whole entry)
The experiment is described as follows: Inhibition of rat epididymis beta-mannosidase assessed as p-nitrophenol release by spectrophotometrically.

Experiment [15] concerns the target Alpha-glucosidase MAL62 (Saccharomyces cerevisiae, UniProt P07265). Description: Inhibition of yeast maltase alpha-glucosidase assessed as glucose release by Glucose B-test.
Experiment [16] addresses Alpha-glucosidase MAL62 (Saccharomyces cerevisiae) (UniProt P07265). Description: Inhibition of yeast maltase alpha-glucosidase assessed as glucose release at 1000 uM by Glucose B-test.
In experiment [17] the test system is Saccharomyces cerevisiae. Description: Inhibition of yeast isomaltase alpha-glucosidase assessed as glucose release at 1000 uM by Glucose B-test.
Experiment [18] deals with T6, Uncharacterized protein (Sus scrofa, UniProt I3LIR5).
T6 sequence (I3LIR5 whole entry): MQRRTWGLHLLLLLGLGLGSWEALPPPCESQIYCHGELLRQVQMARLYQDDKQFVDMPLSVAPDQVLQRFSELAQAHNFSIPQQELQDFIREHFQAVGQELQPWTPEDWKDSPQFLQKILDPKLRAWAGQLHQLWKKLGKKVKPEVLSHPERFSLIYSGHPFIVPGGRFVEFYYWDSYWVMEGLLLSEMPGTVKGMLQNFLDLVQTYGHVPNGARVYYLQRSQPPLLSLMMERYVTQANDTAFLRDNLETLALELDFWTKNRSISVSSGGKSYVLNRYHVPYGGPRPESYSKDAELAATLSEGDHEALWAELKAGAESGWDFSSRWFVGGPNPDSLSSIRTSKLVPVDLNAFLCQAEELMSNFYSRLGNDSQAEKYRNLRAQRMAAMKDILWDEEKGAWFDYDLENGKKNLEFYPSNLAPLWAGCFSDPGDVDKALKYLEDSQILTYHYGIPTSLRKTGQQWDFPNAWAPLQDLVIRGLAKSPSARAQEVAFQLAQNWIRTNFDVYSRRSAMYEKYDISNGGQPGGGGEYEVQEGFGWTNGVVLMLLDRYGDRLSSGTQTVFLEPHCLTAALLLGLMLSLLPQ
The experiment is described as follows: Inhibition of pig kidney trehalase assessed as p-nitrophenol release by spectrophotometrically.

The subject of experiment [19] is Saccharomyces cerevisiae. The experiment is described as follows: Inhibition of yeast alpha-glucosidase assessed as p-nitrophenol release at 1000 uM by spectrophotometrically. The procedure, abridged:
as §3

The subject of experiment [20] is Aspergillus niger. Description: Inhibition of Aspergillus niger amyloglucosidase assessed as glucose release at 1000 uM by Glucose B-test. Summed up: as §2
Experiment [21] has as its target T7, Beta-galactosidase (Bos taurus) (UniProt Q58D55).
T7 sequence (whole entry): T1 sequence (Q58D55 whole entry)
Description: Inhibition of bovine liver beta-galactosidase assessed as p-nitrophenol release at 1000 uM by spectrophotometrically. The procedure, abridged: as §3

Experiment [22] addresses T8, Uncharacterized protein (Sus scrofa) (UniProt I3LIR5).
T8 sequence (whole entry): T6 sequence (I3LIR5 whole entry)
Description: Inhibition of pig kidney trehalase assessed as p-nitrophenol release at 1000 uM by spectrophotometrically.

The nature of experiment [23]: Inhibition of yeast isomaltase alpha-glucosidase assessed as glucose release by Glucose B-test.

A value given as a limit tells only on which side of the number the result lay.

Sequence of Lysosomal alpha-glucosidase (Rattus norvegicus) (Q6P7A9 whole entry): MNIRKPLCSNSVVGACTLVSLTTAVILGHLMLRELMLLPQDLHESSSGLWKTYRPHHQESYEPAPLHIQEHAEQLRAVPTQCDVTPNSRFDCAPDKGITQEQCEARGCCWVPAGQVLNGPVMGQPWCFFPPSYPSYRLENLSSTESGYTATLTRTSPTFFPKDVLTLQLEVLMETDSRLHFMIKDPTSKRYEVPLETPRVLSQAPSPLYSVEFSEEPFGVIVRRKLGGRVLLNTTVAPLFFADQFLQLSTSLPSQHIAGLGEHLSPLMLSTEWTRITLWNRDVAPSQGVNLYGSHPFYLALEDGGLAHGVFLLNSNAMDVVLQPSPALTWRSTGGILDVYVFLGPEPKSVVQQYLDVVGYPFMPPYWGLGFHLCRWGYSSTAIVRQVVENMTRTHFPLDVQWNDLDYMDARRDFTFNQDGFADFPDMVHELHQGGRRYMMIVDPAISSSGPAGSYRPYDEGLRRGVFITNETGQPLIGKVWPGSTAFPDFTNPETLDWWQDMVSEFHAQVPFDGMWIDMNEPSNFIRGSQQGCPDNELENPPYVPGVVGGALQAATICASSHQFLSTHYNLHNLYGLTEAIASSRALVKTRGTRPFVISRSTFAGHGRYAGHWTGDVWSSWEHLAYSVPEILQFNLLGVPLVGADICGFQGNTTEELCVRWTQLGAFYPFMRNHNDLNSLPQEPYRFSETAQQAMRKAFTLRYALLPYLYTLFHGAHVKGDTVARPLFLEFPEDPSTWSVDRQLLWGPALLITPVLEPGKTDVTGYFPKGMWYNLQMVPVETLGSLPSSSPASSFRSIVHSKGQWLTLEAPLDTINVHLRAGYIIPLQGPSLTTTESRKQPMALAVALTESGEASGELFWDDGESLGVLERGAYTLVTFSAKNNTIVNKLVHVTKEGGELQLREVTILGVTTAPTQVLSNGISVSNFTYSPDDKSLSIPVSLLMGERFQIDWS
Sequence of Alpha-glucosidase MAL62 (P07265 whole entry): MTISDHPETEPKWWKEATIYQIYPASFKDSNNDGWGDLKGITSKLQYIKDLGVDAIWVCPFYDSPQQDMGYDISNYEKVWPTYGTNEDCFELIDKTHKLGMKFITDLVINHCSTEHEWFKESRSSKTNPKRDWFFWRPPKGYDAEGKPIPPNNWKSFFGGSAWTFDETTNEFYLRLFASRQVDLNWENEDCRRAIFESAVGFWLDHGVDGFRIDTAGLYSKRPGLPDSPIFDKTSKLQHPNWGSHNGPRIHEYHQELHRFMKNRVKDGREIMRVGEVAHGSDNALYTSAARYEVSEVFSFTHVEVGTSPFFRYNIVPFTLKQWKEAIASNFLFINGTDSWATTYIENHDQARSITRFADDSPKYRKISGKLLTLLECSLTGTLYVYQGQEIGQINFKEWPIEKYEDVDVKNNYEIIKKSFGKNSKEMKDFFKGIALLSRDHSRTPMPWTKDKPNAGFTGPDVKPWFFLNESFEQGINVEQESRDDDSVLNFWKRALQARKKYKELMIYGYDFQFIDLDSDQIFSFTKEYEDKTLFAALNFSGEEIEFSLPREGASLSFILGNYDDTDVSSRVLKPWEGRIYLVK
Sequence of Sucrase-isomaltase, intestinal (Rattus norvegicus) (P23739 1-1013 limits assumed): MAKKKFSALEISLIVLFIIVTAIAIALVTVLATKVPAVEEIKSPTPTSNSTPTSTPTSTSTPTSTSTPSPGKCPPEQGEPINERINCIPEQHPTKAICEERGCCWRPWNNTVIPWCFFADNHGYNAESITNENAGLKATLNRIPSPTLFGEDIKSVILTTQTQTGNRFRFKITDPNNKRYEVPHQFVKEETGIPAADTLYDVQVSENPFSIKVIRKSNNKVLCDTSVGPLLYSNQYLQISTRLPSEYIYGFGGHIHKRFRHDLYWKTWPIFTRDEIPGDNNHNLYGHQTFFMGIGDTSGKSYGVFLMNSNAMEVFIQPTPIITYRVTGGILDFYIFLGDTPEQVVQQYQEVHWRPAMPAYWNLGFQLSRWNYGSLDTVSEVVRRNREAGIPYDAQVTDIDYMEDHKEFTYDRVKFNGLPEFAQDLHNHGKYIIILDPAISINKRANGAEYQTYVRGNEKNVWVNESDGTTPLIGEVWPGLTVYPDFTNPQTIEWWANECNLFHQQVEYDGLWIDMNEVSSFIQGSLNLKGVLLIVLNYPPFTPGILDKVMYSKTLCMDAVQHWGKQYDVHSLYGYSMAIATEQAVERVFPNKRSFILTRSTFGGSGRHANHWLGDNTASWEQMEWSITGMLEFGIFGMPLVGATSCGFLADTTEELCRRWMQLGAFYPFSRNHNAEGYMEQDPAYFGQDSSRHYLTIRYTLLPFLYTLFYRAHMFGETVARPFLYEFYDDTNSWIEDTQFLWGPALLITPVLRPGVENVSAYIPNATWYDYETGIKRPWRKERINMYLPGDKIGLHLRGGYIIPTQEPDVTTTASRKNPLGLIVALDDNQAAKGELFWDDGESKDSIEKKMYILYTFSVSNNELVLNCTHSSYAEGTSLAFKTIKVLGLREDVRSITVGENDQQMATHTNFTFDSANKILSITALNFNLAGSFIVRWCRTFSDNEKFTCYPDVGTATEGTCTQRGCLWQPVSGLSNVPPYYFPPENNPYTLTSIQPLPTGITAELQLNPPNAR
Sequence of Sucrase-isomaltase, intestinal (Rattus norvegicus) (P23739 1014-1841 limits assumed): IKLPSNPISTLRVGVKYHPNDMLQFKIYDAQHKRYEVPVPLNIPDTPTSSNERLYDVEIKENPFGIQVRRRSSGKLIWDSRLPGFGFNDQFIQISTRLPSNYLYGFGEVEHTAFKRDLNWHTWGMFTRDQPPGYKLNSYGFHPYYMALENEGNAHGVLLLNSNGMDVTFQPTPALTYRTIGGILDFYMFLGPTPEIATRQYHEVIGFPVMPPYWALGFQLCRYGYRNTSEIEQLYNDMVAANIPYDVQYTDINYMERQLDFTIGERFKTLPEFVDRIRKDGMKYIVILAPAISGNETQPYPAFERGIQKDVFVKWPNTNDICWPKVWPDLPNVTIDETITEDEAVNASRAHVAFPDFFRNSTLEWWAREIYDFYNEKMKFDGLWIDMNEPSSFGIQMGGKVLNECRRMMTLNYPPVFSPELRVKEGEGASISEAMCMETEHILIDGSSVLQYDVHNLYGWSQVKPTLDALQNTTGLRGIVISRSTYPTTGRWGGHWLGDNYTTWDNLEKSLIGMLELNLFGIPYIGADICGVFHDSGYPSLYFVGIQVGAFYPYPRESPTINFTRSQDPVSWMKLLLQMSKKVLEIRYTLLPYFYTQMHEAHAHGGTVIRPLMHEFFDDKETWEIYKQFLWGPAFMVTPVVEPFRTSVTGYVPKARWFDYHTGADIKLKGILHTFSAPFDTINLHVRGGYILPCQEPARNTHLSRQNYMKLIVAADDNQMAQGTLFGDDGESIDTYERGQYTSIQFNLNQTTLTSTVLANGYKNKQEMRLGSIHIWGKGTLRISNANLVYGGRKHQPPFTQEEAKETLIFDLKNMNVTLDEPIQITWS
Sequence of Alpha-galactosidase (Coffea arabica) (Q42656 16-378 limits assumed): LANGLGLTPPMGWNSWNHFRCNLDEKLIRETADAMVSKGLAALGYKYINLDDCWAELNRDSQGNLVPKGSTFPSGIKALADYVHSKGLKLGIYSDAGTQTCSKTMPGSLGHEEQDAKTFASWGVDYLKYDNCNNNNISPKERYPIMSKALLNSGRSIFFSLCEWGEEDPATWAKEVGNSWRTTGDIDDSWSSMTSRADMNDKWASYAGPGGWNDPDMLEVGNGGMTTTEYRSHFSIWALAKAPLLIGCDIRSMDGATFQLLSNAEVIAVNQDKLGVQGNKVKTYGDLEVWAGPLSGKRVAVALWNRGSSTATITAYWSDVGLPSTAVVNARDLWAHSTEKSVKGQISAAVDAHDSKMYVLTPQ
Sequence of Alpha-glucosidase MAL62 (Saccharomyces cerevisiae) (P07265 whole entry): as the sequence (P07265 whole entry) above

What is called inhibition is the relative decrease from the control value, in per cent. For orientation: IC50 means the concentration needed to halve the response being measured. A word on the Ki: it is a dissociation constant, usually derived from enzyme kinetics or from competition with a known ligand. For the molecule `C[C@H]1N[C@@H](CO)[C@H](O)[C@H]1O`, the inhibition in [1], in experiment [2], in experiment [4], in [7], in experiment [8] and in experiment [9] was below 50% in each case. For the same molecule, the inhibition in experiment [10] is below 50%. Further, the IC50 in [3] came to 510 µM; in experiment [5], 570 µM; in experiment [6], 420 µM; in experiment [11] it was 1 µM. The Ki in experiment [11] stood at 0.49 µM.
For `OC[C@H]1NC[C@H](O)[C@@H]1O` [IMINORIBITOL], the inhibition in experiment [12], in experiment [4], in [8] and in experiment [9] was below 50% in each case. In addition, the IC50 in [3] turned out to be 1000 µM; in experiment [5] it was 230 µM; in experiment [6], 380 µM; in experiment [13], 1000 µM; in experiment [14], 18 µM.
As to `C[C@@H]1N[C@H](CO)[C@@H](O)[C@H](O)[C@@H]1O`, the Ki in experiment [11] was 0.0053 µM.
As for `OC[C@H]1N[C@H](CO)[C@@H](O)[C@@H]1O`, in experiment [15], the IC50 amounted to 2 µM.
For `OCCN1C[C@H](O)[C@@H](O)[C@H](O)[C@H]1CO` [MIGLITOL], the inhibition in experiment [16] and in [17] was below 50% in each case. Moreover, the IC50 in experiment [18] amounted to 700 µM.
With `C[C@H]1N[C@@H](CO)[C@@H](O)[C@H]1O`, the inhibition in [1], in [19], in [2], in experiment [4], in experiment [7] and in experiment [8] was below 50% throughout. Also, the inhibition in [20], in experiment [21], in experiment [9] and in experiment [10] was below 50% throughout. The IC50 in experiment [11] stood at 35 µM.
In the case of `C[C@H]1N[C@H](CO)[C@@H](O)[C@@H]1O`, the inhibition in experiment [1], in [2], in experiment [4], in experiment [8], in experiment [9] and in experiment [10] was below 50% in each case. For the same molecule, the IC50 in experiment [3] stood at 160 µM; in experiment [5], 270 µM; in experiment [6], 30 µM; in experiment [14], 93 µM; in experiment [11] it was 150 µM.
Turning to `C[C@H]1O[C@H](OC[C@H]2NC[C@@H](O)[C@@H](O)[C@@H]2O)[C@@H](O)[C@@H](O)[C@@H]1O`, in [11], the Ki was 0.06 µM.
Take `OCCN1[C@H](CO)[C@@H](O)[C@H](O)[C@H]1CO`: the inhibition in [22] was below 50%. For the same molecule, the IC50 in experiment [15] was determined as 260 µM; in experiment [23], 240 µM.
Turning to `OC[C@H]1NC[C@@H](O[C@@H]2O[C@H](CO)[C@@H](O)[C@H](O)[C@H]2O)[C@@H]1O`, the inhibition in [1], in [19], in experiment [12], in [2], in [4] and in experiment [7] was below 50% in each case. For the same molecule, the inhibition in experiment [8], in [20], in experiment [21], in [9] and in experiment [10] was below 50% in each case.
Take `OC[C@H]1NC[C@H](O)[C@@H](O)[C@@H]1O` [DUVOGLUSTAT]: the IC50 in experiment [15] worked out at 110 µM; in [23], 42 µM; in [18] it was 41 µM.
Take `OC[C@H]1O[C@@H](OC[C@H]2NC[C@@H](O)[C@@H]2O)[C@H](O)[C@@H](O)[C@@H]1O`: the inhibition in experiment [1], in [19], in [12], in [2], in [4] and in experiment [7] was below 50% in each case. Further, the inhibition in experiment [8], in [20], in experiment [21], in experiment [9] and in experiment [10] was below 50% each time.

The values above are taken from ChEMBL document CHEMBL1148104, “New sugar-mimic alkaloids from the pods of Angylocalyx pynaertii” (J Nat Prod, 2002).
